Reference: ChEMBL document CHEMBL1765057, “Pyrazolo[4,3-d]pyrimidine bioisostere of roscovitine: evaluation of a novel selective inhibitor of cyclin-dependent kinases with antiproliferative activity” (J Med Chem, 2011)
pIC50: −log10 of the molar value. Activity calls are given as the source filed them. No cut-off for these calls is given here.

What was measured:
RPMI-8226 [1] = experiment: Cell cycle arrest in human RPMI8226 cells assessed as accumulation at G1 phase after 24 hrs using propidium iodide and BrdU staining by flow cytometry; type: functional, cell-based
Procedure, shortened: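 Subconfluent cells treated 24 h at varying concentrations, pulsed with 10 μM BrdU for 30 min at 37 °C, then trypsinized, fixed in ice-cold 70% ethanol and DNA denatured in 2 M HCl. After staining with fluorescein anti-BrdU (1:50), propidium iodide (0.1 mg/mL) and RNase A (0.5 mg/mL), cells were read by flow cytometry with a 488 nm laser.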

[2] = molecular target: MAP kinase-activated protein kinase 5 (Homo sapiens) (UniProt Q8IW41); experiment: Inhibition of human recombinant PRAK at 10 uM
Chain of MAP kinase-activated protein kinase 5 (Homo sapiens) (Q8IW41 whole entry): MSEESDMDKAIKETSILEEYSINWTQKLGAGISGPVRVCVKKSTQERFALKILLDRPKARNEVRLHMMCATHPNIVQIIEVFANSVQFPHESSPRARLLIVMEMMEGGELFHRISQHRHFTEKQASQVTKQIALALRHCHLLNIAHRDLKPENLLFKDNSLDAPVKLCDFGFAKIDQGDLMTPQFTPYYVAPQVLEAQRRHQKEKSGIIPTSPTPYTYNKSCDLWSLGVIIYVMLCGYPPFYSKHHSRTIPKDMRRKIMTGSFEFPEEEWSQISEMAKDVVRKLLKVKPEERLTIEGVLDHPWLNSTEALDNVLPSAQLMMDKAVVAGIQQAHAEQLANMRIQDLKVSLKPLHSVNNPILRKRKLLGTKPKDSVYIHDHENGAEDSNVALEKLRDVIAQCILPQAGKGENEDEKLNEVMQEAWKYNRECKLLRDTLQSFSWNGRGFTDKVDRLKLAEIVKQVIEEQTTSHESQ

RPMI-8226 [3] = experiment: Cytotoxicity against human RPMI8226 cells after 72 hrs by fluoroskan ascent microplate reader analysis; type: functional, cell-based; details: RPMI-8226, 72 h
Procedure, shortened: (§1)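 Cells were grown in DMEM with 10% FCS and 4 mM glutamine at 37 °C under CO2, then plated at densities suited to each line. Compounds were added as 3-fold dilutions in triplicate for 72 h.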

MCF7 [4] = experiment: Cell cycle arrest in human MCF7 cells assessed as decrease in S phase cell population after 24 hrs using propidium iodide and BrdU staining by flow cytometry; type: functional, cell-based
Procedure, shortened: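 Subconfluent MCF-7 cells were treated for 24 h at a range of concentrations. They were pulse-labelled with 10 μM BrdU for 30 min at 37 °C, then trypsinized and fixed in ice-cold 70% ethanol. DNA was denatured in 2 M HCl and neutralized with borate. Cells were stained with fluorescein anti-BrdU and with propidium iodide plus RNase A, then analysed by flow cytometry at 488 nm.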

HOS = experiment: Cytotoxicity against human HOS cells after 72 hrs by fluoroskan ascent microplate reader analysis; type: functional, cell-based; procedure, shortened: as §1
MCF7 [5] = experiment: Cytotoxicity against human MCF7 cells after 72 hrs by fluoroskan ascent microplate reader analysis; type: functional, cell-based; details: MCF7, 72 h; procedure, shortened: as §1
HeLa = experiment: Cytotoxicity against human HeLa cells after 72 hrs by fluoroskan ascent microplate reader analysis; type: functional, cell-based; procedure, shortened: as §1
[6] = molecular target: Cellular tumor antigen p53 (Homo sapiens) (UniProt P04637); experiment: Induction of p53-dependent transcriptional activity in human ARN8 cells assessed as beta-galactosidase activity at 10 to 20 uM after 24 hrs by immunofluorescence assay; type: cell-based
Chain of Cellular tumor antigen p53 (Homo sapiens) (P04637 whole entry, looked up): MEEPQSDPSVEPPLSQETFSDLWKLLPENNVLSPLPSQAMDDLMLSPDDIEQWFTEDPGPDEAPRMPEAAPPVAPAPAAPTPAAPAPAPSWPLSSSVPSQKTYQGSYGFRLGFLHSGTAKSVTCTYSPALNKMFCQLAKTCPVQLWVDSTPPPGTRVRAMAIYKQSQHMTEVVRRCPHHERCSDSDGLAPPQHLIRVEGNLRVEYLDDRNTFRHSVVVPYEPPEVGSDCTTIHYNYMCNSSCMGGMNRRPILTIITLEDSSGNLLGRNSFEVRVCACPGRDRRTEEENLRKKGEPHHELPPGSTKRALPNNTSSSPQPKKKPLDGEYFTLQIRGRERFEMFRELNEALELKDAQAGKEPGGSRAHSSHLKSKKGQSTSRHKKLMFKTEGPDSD
Procedure, shortened: (§2)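 ARN8 melanoma cells stably carrying the p53-responsive pRGCΔfoslacZ reporter were exposed to inhibitors for 24 h, permeabilized with 0.3% Triton X-100 for 15 min, and given MUG substrate (final 80 μM). Fluorescence was read at 355/460 nm after 1 h. Data are mean ± SD of three independent experiments.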

[7] = molecular target: Cyclin-dependent kinase 5/CDK5 activator 1 (Homo sapiens) (UniProt Q00535+Q15078); details: at 10 µM
Chain of Cyclin-dependent kinase 5/CDK5 activator 1 (Homo sapiens) (Q00535 whole entry): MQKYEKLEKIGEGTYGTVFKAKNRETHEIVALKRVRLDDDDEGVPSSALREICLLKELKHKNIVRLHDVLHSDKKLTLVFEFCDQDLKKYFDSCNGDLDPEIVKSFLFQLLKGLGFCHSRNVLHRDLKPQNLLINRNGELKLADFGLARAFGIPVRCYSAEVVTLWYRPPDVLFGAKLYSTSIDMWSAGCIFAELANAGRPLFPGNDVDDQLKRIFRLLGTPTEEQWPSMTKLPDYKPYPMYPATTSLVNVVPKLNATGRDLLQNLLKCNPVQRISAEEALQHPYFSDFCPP
Chain of Cyclin-dependent kinase 5/CDK5 activator 1 (Homo sapiens) (Q15078 99-307 partner limits assumed): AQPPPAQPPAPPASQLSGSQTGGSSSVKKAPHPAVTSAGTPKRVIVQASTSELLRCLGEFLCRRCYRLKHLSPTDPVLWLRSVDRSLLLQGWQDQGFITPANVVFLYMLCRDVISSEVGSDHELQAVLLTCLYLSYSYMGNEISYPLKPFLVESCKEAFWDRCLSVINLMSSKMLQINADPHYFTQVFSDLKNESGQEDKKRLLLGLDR

MCF7 [8] = experiment: Induction of apoptosis in human MCF7 cells at 10 uM after 24 hrs; type: functional, cell-based
[9] = molecular target: Dual specificity mitogen-activated protein kinase kinase 1 (Homo sapiens) (UniProt Q02750); experiment: Inhibition of human recombinant MEK1 at 10 uM
Chain of Dual specificity mitogen-activated protein kinase kinase 1 (Homo sapiens) (Q02750 whole entry): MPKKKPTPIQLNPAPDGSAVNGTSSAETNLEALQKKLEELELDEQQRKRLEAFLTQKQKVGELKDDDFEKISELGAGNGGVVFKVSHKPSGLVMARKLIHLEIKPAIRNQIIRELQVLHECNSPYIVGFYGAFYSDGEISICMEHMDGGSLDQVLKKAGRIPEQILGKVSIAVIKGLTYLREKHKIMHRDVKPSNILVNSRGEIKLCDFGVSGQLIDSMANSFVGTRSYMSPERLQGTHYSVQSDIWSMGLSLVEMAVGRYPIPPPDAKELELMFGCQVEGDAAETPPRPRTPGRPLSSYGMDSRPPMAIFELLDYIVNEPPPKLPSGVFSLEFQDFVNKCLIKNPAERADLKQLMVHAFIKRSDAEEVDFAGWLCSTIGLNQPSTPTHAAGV

[10] = molecular target: Cellular tumor antigen p53 (Homo sapiens) (UniProt P04637); experiment: Induction of p53-dependent transcriptional activity in human ARN8 cells assessed as beta-galactosidase activity after 24 hrs by immunofluorescence assay; type: cell-based; procedure, shortened: as §2
[11] = molecular target: T1, Retinoblastoma-associated protein (Homo sapiens) (UniProt P06400); experiment: Inhibition of retinoblastoma protein phosphorylation at Ser249/Thr252, Ser807/811, Ser780, and Ser795 in human MCF7 cells after 24 hrs by immunoblotting; type: cell-based
T1 sequence (whole entry): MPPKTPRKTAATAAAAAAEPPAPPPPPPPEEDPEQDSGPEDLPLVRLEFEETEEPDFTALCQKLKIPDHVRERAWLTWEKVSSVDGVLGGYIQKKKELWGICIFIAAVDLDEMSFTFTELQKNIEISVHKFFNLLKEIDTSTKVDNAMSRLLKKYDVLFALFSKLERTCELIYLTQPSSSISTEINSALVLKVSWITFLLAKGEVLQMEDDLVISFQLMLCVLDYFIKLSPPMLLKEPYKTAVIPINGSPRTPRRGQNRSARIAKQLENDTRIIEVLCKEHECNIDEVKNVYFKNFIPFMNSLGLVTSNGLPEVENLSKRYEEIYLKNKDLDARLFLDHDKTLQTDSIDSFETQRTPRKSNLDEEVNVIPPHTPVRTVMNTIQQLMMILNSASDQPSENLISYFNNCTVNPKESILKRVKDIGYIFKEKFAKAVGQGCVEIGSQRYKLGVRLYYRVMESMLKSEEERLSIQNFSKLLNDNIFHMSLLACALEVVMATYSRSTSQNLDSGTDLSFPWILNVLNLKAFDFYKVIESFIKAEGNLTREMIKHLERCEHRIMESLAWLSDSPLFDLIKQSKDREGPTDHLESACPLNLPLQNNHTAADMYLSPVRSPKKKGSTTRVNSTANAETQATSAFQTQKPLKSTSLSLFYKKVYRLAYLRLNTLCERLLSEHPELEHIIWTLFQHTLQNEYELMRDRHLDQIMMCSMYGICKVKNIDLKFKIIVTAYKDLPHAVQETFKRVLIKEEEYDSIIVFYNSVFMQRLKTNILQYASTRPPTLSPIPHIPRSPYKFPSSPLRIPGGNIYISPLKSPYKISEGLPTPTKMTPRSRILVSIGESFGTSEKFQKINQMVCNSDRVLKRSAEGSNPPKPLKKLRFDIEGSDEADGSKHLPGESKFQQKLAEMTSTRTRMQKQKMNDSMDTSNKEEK
Procedure, shortened: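 Asynchronous, exponentially growing MCF-7 cells were exposed 24 h to a range of concentrations. Total lysates were made in Laemmli buffer, run on SDS-PAGE and blotted to nitrocellulose. Membranes were probed overnight at 4 °C with specific or phosphospecific antibodies (pRb S249/T252, S780, S795, S807/811), with tubulin as loading control and ECL detection.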

RPMI-8226 [12] = experiment: Induction of apoptosis in human RPMI8226 cells assessed as cleaved fragmentation of caspase3 after 24 hrs by immunoblot analysis; type: functional, cell-based
Procedure, shortened: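 RPMI-8226 cells were treated continuously for 24 h, and total lysates were made in Laemmli buffer, run on SDS-PAGE and blotted to nitrocellulose. Loading was checked with Ponceau-S. Membranes were blocked in milk or BSA, probed overnight at 4 °C with antibodies to PARP, caspase-3 and Mcl-1, then peroxidase secondary (1:2000), with ECL detection.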

RPMI-8226 [13] = experiment: Cell cycle arrest in human RPMI8226 cells assessed as accumulation at G2/M phase after 24 hrs using propidium iodide and BrdU staining by flow cytometry; type: functional, cell-based
Procedure, shortened: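 Asynchronously growing RPMI-8226 multiple myeloma cells were exposed for 24 h. Cells were double-stained with propidium iodide and BrdU and analysed by flow cytometry for G1, S, G2/M and BrdU-positive fractions. The subG1 population was taken as indicative of apoptosis.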

U2OS = experiment: Reduction of homologous recombination in human DR-U2OS-GFP cells expressing I-SceI nuclease at 5 uM after 56 hrs […] relative to control; type: functional
CCRF-CEM = experiment: Cytotoxicity against human CEM cells after 72 hrs by fluoroskan ascent microplate reader analysis; type: functional, cell-based; procedure, shortened: as §1
A-431 = experiment: Cytotoxicity against human A431 cells after 72 hrs by fluoroskan ascent microplate reader analysis; type: functional, cell-based; details: A-431, 72 h; procedure, shortened: as §1

inhibition [2]: 30%
Activity [6]: Active
inhibition [7]: 95%
inhibition [9]: 58%
Activity [10]: Dose-dependent effect
inhibition [11]: Dose-dependent effect
SMILES: CC[C@H](CO)Nc1nc(NCc2ccccc2)c2[nH]nc(C(C)C)c2n1
Activity (RPMI-8226 [1]): Active
pIC50 (RPMI-8226 [3]): 5.44
Activity (MCF7 [4]): Active
pIC50 (HOS): 5.12
pIC50 (MCF7 [5]): 5.12
pIC50 (HeLa): 5.16
Activity (MCF7 [8]): Active
Activity (RPMI-8226 [12]): Active
Activity (RPMI-8226 [13]): Active
inhibition at 5 µM (U2OS): 66%
pIC50 (CCRF-CEM): 5.42
pIC50 (A-431): 5.11
